Assay results taken from ChEMBL document CHEMBL1155882, “Selective nucleoside triphosphate diphosphohydrolase-2 (NTPDase2) inhibitors: nucleotide mimetics derived from uridine-5'-carboxamide” (J Med Chem, 2008).

Legend:
[1] = target: P2Y purinoceptor 6 (Rattus norvegicus) (UniProt Q63371); assay: Antagonist activity at rat P2Y6 receptor expressed in human 1321N1 cells assessed as inhibition of UDP-induced intracellular calcium mobilization at 100 uM by NOVOstar plate reader; format: functional, cell-based
Chain of P2Y purinoceptor 6 (Rattus norvegicus) (Q63371 whole entry): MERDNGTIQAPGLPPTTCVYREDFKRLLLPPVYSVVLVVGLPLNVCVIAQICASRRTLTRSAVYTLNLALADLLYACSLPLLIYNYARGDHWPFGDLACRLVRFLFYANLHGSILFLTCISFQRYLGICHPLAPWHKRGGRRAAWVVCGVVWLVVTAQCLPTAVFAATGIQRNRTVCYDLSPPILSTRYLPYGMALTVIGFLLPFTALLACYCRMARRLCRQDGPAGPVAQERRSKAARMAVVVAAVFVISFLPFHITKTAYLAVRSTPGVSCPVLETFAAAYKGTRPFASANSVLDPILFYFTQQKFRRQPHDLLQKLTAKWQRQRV
In short: (§1)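 Human 1321N1 astrocytoma cells express human P2Y2 or P2Y4, or rat P2Y6. Cells are loaded with Fura-2 AM and preincubated with compound at 100 μM. Inhibition of agonist-induced intracellular calcium release is read as Fura-2 fluorescence. The agonist is UTP for P2Y2 and P2Y4, and UDP for P2Y6.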

P2Y purinoceptor 4 [2] = target: T1, P2Y purinoceptor 4 (Homo sapiens, UniProt P51582); assay: Antagonist activity at human P2Y4 receptor expressed in human 1321N1 cells assessed as inhibition of UTP-induced receptor activation at 100 uM relative to UTP; format: functional, cell-based; set-up: scale not given: the % may be the effect or the level left; in short: as §1
T1 sequence (P51582 whole entry): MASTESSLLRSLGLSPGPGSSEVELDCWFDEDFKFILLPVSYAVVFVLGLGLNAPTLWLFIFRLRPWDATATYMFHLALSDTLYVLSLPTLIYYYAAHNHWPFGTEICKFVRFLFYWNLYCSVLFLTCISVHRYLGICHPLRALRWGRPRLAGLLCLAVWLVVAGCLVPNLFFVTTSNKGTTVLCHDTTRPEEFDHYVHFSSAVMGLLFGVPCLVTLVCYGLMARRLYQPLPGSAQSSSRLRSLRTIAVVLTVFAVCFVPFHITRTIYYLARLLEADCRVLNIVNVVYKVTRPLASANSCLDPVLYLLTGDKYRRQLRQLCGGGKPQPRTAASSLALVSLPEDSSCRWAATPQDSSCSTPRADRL

[3] = Stability in simulated artificial gastric juice after 24 hrs by LC-MS analysis; format: physicochemical; conditions: simulated gi fluid
P2Y purinoceptor 2 [4] = target: T2, P2Y purinoceptor 2 (Homo sapiens, UniProt P41231); assay: Antagonist activity at human P2Y2 receptor expressed in human 1321N1 cells assessed as inhibition of UTP and ATP-induced receptor activation at 100 uM relative to UTP; format: functional, cell-based; set-up: scale not given: the % may be the effect or the level left; in short: as §1
T2 sequence (P41231 whole entry): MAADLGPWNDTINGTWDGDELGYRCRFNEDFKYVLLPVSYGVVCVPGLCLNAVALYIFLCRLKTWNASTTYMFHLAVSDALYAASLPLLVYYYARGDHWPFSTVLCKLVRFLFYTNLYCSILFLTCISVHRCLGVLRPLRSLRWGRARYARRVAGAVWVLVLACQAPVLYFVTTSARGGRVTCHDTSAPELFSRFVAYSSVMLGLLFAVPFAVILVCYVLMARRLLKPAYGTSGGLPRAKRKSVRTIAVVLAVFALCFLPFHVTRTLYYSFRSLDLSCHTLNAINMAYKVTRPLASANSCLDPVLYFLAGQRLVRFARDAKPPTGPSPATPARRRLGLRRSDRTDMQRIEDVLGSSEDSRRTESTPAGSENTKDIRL

[5] = Chemical stability in 0.001 N aqueous sodium hydroxide at pH 11 by LC-MS analysis; format: physicochemical; conditions: buffer
In short: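 Compound from a 2 mM aqueous stock (20 mM NH4OAc) is diluted 10 μL into 990 μL of 0.001 N NaOH (pH 11). It is incubated 2 or 24 h at 37 °C and analysed by C18 LC–ESI-MS, with detection limit about 0.1 μg/mL.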

[6] = Metabolic stability in rat liver microsomes after 24 hrs by LC-MS analysis; format: ADME, Microsome; conditions: read-out: Stability
[7] = target: T3, Ectonucleoside triphosphate diphosphohydrolase 8 (Homo sapiens) (UniProt Q5MY95); assay: Inhibition of human NTPDase 8 expressed in COS7 cells at 1mM; format: cell-based; conditions: COS-7
T3 sequence (whole entry): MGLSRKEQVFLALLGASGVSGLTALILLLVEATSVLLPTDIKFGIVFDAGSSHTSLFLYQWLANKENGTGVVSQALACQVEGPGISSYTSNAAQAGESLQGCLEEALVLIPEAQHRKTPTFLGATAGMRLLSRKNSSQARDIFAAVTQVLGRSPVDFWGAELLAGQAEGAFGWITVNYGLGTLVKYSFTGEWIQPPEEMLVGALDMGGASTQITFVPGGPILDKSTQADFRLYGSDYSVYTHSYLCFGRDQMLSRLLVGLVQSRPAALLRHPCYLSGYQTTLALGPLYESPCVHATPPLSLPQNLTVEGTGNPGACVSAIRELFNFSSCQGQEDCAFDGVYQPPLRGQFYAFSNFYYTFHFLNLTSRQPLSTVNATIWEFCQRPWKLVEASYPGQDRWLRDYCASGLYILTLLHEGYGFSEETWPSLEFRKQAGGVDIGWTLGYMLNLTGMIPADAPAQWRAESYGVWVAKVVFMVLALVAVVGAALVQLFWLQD
In short: (§2)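 Transiently transfected COS-7 cell protein extract expressing human enzyme. 1 mM test compound with 400 μM ATP in HEPES 10 mM pH 7.4 buffer (NaCl, KCl, 1 mM MgCl2, 2 mM CaCl2), 37 °C for 10 min. Stopped at 99 °C for 5 min. Products measured by capillary electrophoresis, UV 210 nm, with UMP internal standard. Triplicates in two experiments; empty-pcDNA3 membrane control.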

P2Y purinoceptor 4 [8] = target: T1, P2Y purinoceptor 4; assay: Antagonist activity at human P2Y4 receptor expressed in human 1321N1 cells assessed as inhibition of UTP-induced intracellular calcium mobilization at 100 uM by FLUOstar plate reader; format: functional, cell-based; in short: as §1
P2Y purinoceptor 2 [9] = target: T2, P2Y purinoceptor 2; assay: Antagonist activity at human P2Y2 receptor expressed in human 1321N1 cells assessed as inhibition of UTP-induced intracellular calcium mobilization at 100 uM by FLUOstar plate reader; format: functional, cell-based; in short: as §1
[10] = target: P2Y purinoceptor 6 (Rattus norvegicus) (UniProt Q63371); assay: Antagonist activity at rat P2Y6 receptor expressed in human 1321N1 cells assessed as inhibition of UDP-induced receptor activation at 100 uM relative to UDP; format: functional, cell-based; set-up: scale not given: the % may be the effect or the level left; in short: as §1
[11] = target: T4, Ectonucleoside triphosphate diphosphohydrolase 3 (Homo sapiens) (UniProt O75355); assay: Inhibition of human NTPDase 3 expressed in COS7 cells at 1mM; format: cell-based; conditions: COS-7
T4 sequence (whole entry): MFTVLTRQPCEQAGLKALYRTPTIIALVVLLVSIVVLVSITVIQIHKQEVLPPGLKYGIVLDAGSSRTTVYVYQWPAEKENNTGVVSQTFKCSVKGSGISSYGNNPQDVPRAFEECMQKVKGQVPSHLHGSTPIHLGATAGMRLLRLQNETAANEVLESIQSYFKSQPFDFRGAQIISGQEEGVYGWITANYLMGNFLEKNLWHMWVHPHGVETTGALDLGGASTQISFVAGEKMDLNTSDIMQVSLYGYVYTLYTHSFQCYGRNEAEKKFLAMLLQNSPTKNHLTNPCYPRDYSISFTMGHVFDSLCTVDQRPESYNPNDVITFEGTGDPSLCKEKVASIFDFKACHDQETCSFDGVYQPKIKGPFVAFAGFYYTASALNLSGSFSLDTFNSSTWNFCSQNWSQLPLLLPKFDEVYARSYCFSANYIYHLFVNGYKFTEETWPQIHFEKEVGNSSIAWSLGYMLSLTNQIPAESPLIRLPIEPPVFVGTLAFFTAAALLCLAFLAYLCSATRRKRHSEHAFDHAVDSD
In short: (§3)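 NTPDase2 membranes come from stably transfected HEK 293 cells; NTPDase3 and NTPDase8 are transiently expressed in COS-7 cells as crude protein extracts. Buffer is 140 mM NaCl, 5 mM KCl, 1 mM MgCl2, 2 mM CaCl2, 10 mM HEPES pH 7.4, with 400 μM ATP, 37 °C, 10 min, stopped at 99 °C. Products are read by capillary electrophoresis (UV 210 nm, UMP internal standard).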

[12] = target: T5, Ectonucleoside triphosphate diphosphohydrolase 2 (Homo sapiens, UniProt Q9Y5L3); assay: Inhibition of human NTPDase 2 expressed in HEK293 cells assessed as residual activity by capillary electrophoresis; format: cell-based; in short: as §3
T5 sequence (Q9Y5L3 whole entry): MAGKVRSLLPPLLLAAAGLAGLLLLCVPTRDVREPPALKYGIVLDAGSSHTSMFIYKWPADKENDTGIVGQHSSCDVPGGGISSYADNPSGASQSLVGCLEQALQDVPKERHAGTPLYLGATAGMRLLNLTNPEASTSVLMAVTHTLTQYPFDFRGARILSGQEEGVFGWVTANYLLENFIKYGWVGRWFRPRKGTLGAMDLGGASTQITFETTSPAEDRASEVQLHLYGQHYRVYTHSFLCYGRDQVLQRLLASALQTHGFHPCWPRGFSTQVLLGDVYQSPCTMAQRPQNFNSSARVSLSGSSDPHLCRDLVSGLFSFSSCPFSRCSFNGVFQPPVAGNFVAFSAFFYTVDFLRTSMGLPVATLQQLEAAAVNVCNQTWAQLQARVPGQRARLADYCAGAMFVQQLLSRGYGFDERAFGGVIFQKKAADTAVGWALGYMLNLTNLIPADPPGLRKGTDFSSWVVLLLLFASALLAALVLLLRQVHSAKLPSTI

[13] = target: T6, Ectonucleoside triphosphate diphosphohydrolase 1 (Homo sapiens) (UniProt P49961); assay: Inhibition of human NTPDase 1 expressed in COS7 cells at 1mM; format: cell-based; conditions: COS-7; in short: as §2
T6 sequence (whole entry): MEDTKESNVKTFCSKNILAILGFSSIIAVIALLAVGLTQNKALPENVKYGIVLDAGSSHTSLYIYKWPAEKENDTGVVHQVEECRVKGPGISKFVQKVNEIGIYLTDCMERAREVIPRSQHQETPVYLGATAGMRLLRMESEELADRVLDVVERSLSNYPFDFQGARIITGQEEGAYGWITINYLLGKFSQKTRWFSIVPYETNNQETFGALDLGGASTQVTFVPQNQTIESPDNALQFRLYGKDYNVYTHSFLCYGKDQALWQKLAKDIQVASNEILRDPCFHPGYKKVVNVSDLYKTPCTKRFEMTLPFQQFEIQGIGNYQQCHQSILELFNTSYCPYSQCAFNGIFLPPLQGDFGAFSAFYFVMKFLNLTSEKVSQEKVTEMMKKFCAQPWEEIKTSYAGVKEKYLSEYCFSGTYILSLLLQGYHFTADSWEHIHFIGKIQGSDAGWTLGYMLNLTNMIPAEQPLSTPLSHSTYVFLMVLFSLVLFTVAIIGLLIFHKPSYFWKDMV

[14] = target: T7, Ectonucleoside triphosphate diphosphohydrolase 2 (Homo sapiens) (UniProt Q9Y5L3); assay: Inhibition of human NTPDase 2 expressed in HEK293 cells at 1mM; format: cell-based
T7 sequence (whole entry): T5 sequence (Q9Y5L3 whole entry)
In short: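 Membranes from HEK 293 cells stably expressing human NTPDase2 (geneticin selection), prepared by differential and sucrose-gradient centrifugation. 1 mM test compound with 400 μM ATP in 10 mM HEPES pH 7.4 saline (1 mM MgCl2, 2 mM CaCl2), 37 °C for 10 min. Heat-stopped at 99 °C. Nucleotides separated by capillary electrophoresis, UV 210 nm, UMP internal standard. Triplicates, two experiments.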

CCOP(=O)(Cc1ccc(NC(=O)CCNC(=O)[C@H]2O[C@@H](n3ccc(=O)[nH]c3=O)[C@H](O)[C@@H]2O)cc1)OCC
inhibition [1]: 7% | Activity (P2Y purinoceptor 4 [2]): -6% | Activity [3]: Active | Activity (P2Y purinoceptor 2 [4]): 14% | Activity [5]: Active | remaining at 24 h [6]: > 95% | inhibition [7]: 0% | inhibition (P2Y purinoceptor 4 [8]): 14% | inhibition (P2Y purinoceptor 2 [9]): 10% | Activity [10]: -5% | inhibition [11]: 40%

CCOP(=O)(Cc1ccc(NC(=O)CCCNC(=O)[C@H]2O[C@@H](n3ccc(=O)[nH]c3=O)[C@H](O)[C@@H]2O)cc1)OCC
inhibition [1]: -8% | Stability [3]: Stable | Stability [5]: Stable | inhibition (P2Y purinoceptor 4 [8]): 7% | inhibition (P2Y purinoceptor 2 [9]): 6% | inhibition [11]: 48%

CCOP(=O)(CNC(=O)CCCNC(=O)[C@H]1O[C@@H](n2ccc(=O)[nH]c2=O)[C@H](O)[C@@H]1O)OCC
inhibition [1]: -3% | IC50 [12]: 101 µM | inhibition [13]: 45% | inhibition [7]: 0% | inhibition (P2Y purinoceptor 4 [8]): 21% | inhibition [11]: 0%

CCOP(=O)(CCNC(=O)CNC(=O)[C@H]1O[C@@H](n2ccc(=O)[nH]c2=O)[C@H](O)[C@@H]1O)OCC
inhibition [1]: 9% | inhibition [13]: 0% | inhibition [7]: 0% | inhibition (P2Y purinoceptor 4 [8]): 8% | inhibition (P2Y purinoceptor 2 [9]): -7% | inhibition [11]: 22%

CCOP(=O)(CNC(=O)CCCNC(=O)[C@H]1O[C@@H](n2cnc3c(N)ncnc32)[C@H](O)[C@@H]1O)OCC
inhibition [13]: 0% | inhibition [7]: 0% | inhibition (P2Y purinoceptor 2 [9]): 32% | inhibition [14]: 0% | inhibition [11]: 0%

CCOP(=O)(CNC(=O)CNC(=O)[C@H]1O[C@@H](n2cnc3c(N)ncnc32)[C@H](O)[C@@H]1O)OCC
Activity (P2Y purinoceptor 4 [2]): -2% | Activity (P2Y purinoceptor 2 [4]): 33% | inhibition [13]: 0% | inhibition [7]: 0% | inhibition (P2Y purinoceptor 2 [9]): 61% | Activity [10]: 6% | inhibition [14]: 0% | inhibition [11]: 25%

CCOP(=O)(CNC(=O)CCNC(=O)[C@H]1O[C@@H](n2cnc3c(N)ncnc32)[C@H](O)[C@@H]1O)OCC
inhibition [13]: 0% | inhibition [7]: 0% | inhibition (P2Y purinoceptor 2 [9]): 29% | inhibition [14]: 0% | inhibition [11]: 0%
